Reference: ChEMBL document CHEMBL4028899, “Tyrocidine A Analogues Bearing the Planar d-Phe-2-Abz Turn Motif: How Conformation Impacts Bioactivity” (J Med Chem, 2017)
≈ marks a conversion by molar mass, not a printed value. Calls of active or inactive are those of the source. The rule behind the calls is not given here. Square brackets hold non-standard residues; d marks the D form. Peptide text beside a SMILES is read from it. Orn = NCCC[C@H](N)C(=O)O; 2Abz = Nc1ccccc1C(=O)O

Columns and labels:
Escherichia coli = assay: Antibacterial activity against Escherichia coli after 18 hrs; assay type: functional
Outline: (§1)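 Broth microdilution in non-cation-adjusted MHB. Overnight 37 °C cultures adjusted to OD 0.1, then diluted 1:100. Two-fold compound dilutions were prepared in the plate before inoculation, with growth and sterility controls. Plates were incubated 18 h at 37 °C and read at OD600. MIC was the lowest concentration with no growth, from three concordant experiments each with three internal replicates.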

Pseudomonas aeruginosa [1] = assay: Antibacterial activity against Pseudomonas aeruginosa after 18 hrs; assay type: functional; outline: as §1
Staphylococcus aureus [2] = assay: Antibacterial activity against Staphylococcus aureus after 18 hrs; assay type: functional; outline: as §1
Staphylococcus aureus [3] = assay: Antibacterial activity against Staphylococcus aureus assessed as induction of cell membrane rupture at 4 times MIC after 1 hr by uranyl acetate/lead citrate staining-based transmission electron microscopic method; assay type: functional
Outline: (§2)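 Overnight cultures in non-cation-adjusted MHB were diluted to OD 0.4. 1 mL aliquots were incubated 1 h at 37 °C with compound at 4 x MIC or without compound (control). Cells were washed in Tris buffer (pH 7.4) and fixed in 4% glutaraldehyde for 2 h at room temperature. They were post-fixed in 1% osmium tetroxide, ethanol/acetone dehydrated, epoxy embedded (60 °C, 48 h), ultrathin sectioned and imaged by TEM.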

Staphylococcus aureus [4] = assay: Antibacterial activity against Staphylococcus aureus assessed as induction of cell wall rupture at 4 times MIC after 1 hr by uranyl acetate/lead citrate staining-based transmission electron microscopic method; assay type: functional; outline: as §2
Staphylococcus aureus [5] = assay: Antibacterial activity against Staphylococcus aureus assessed as decrease in intracellular density at 4 times MIC after 1 hr by uranyl acetate/lead citrate staining-based transmission electron microscopic method; assay type: functional, cell-based; outline: as §2
Pseudomonas aeruginosa [6] = assay: Antibacterial activity against Pseudomonas aeruginosa assessed as induction of cell membrane rupture at 4 times MIC after 1 hr by uranyl acetate/lead citrate staining-based transmission electron microscopic method; assay type: functional; outline: as §2
Candida albicans [7] = assay: Antifungal activity against Candida albicans after 48 hrs; assay type: functional
Outline: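 A single C. albicans colony was taken into RPMI, adjusted to OD 0.1 and diluted 1:100. Two-fold compound dilutions were set up as for the bacterial microdilution and incubated 48 h. MIC was scored visually from colonies on the well bottoms as the lowest concentration with no growth, from three concordant experiments each with three internal replicates.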

Candida albicans [8] = assay: Antifungal activity against Candida albicans after 48 hrs in presence of 0.39 uM amphotericin B; assay type: functional
Outline: (§3)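 C. albicans in RPMI (OD 0.1, diluted 1:100) was tested by two-fold compound dilution with 48 h incubation. The medium was supplemented with amphotericin B at 0.78 or 1.56 µM, giving a final 0.39 or 0.78 µM per well. MIC was read visually as no colony growth, from three concordant experiments each with three internal replicates.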

Candida albicans [9] = assay: Antifungal activity against Candida albicans after 48 hrs in presence of 0.78 uM amphotericin B; assay type: functional; outline: as §3
[10] = Solubility of the compound in water; assay type: physicochemical; details: buffer
Pseudomonas aeruginosa [11] = assay: Antibacterial activity against Pseudomonas aeruginosa assessed as induction of total membrane lysis at 4 times MIC after 1 hr by uranyl acetate/lead citrate staining-based transmission electron microscopic method; assay type: functional; outline: as §2
Pseudomonas aeruginosa [12] = assay: Antibacterial activity against Pseudomonas aeruginosa assessed as induction of cell blebbing at 4 times MIC after 1 hr by uranyl acetate/lead citrate staining-based transmission electron microscopic method; assay type: functional; outline: as §2

Compound	MIC (Escherichia coli) [µM]	MIC (Pseudomonas aeruginosa [1]) [µM]	MIC (Staphylococcus aureus [2]) [µM]	Activity (Staphylococcus aureus [3])	Activity (Staphylococcus aureus [4])	Activity (Staphylococcus aureus [5])	Activity (Pseudomonas aeruginosa [6])	MIC (Candida albicans [7]) [µM]	MIC (Candida albicans [8]) [µM]	MIC (Candida albicans [9]) [µM]	solubility [10]	Activity (Pseudomonas aeruginosa [11])	Activity (Pseudomonas aeruginosa [12])
CC(C)C[C@@H]1NC(=O)[C@H](CCCN)NC(=O)[C@H](C(C)C)NC(=O)[C@H](Cc2ccc(O)cc2)NC(=O)[C@H](CCC(N)=O)NC(=O)[C@H](CC(N)=O)NC(=O)[C@@H](Cc2ccccc2)NC(=O)[C@H](Cc2ccccc2)NC(=O)[C@@H]2CCCN2C(=O)[C@@H](Cc2ccccc2)NC1=O [TYROCIDINE A] (cyclo(F[dF]NQYV[Orn]L[dF]P))	25 (≈ 31.8 µg/mL)	100 (≈ 127 µg/mL)	1.56 (≈ 1.98 µg/mL)	Active	Active	Active	inactive	3.12 (≈ 3.97 µg/mL)	0.78	0.39			
CC(C)C[C@@H]1NC(=O)[C@H](CCCN)NC(=O)[C@H](C(C)C)NC(=O)[C@H](Cc2ccc(O)cc2)NC(=O)[C@H](CCC(N)=O)NC(=O)[C@H](CC(N)=O)NC(=O)[C@@H](Cc2ccccc2)NC(=O)[C@H](Cc2ccccc2)NC(=O)c2ccccc2NC(=O)[C@@H](Cc2ccccc2)NC1=O (cyclo([2Abz]F[dF]NQYV[Orn]L[dF]))	50 (≈ 64.6 µg/mL)	100 (≈ 129 µg/mL)	6.25 (≈ 8.08 µg/mL)								Insoluble		
CC(C)C[C@@H]1NC(=O)[C@H](CCCN)NC(=O)[C@H](C(C)C)NC(=O)[C@H](Cc2ccc(O)cc2)NC(=O)[C@H](CCCCN)NC(=O)[C@H](CC(N)=O)NC(=O)[C@@H](Cc2ccccc2)NC(=O)[C@H](Cc2ccccc2)NC(=O)c2ccccc2NC(=O)[C@@H](Cc2ccccc2)NC1=O (cyclo([2Abz]F[dF]NKYV[Orn]L[dF]))	12.5 (≈ 16.2 µg/mL)	25 (≈ 32.3 µg/mL)	1.56 (≈ 2.02 µg/mL)	Active	Active	Active		12.5 (≈ 16.2 µg/mL)	0.78	0.39		Active	Active
C[C@@H]1[C@H](O)[C@@H](C)/C=C/C=C/C=C/C=C/C=C/C=C/C=C/[C@H](O[C@@H]2O[C@H](C)[C@@H](O)[C@H](N)[C@@H]2O)C[C@@H]2O[C@](O)(C[C@@H](O)C[C@@H](O)[C@H](O)CC[C@@H](O)C[C@@H](O)CC(=O)O[C@H]1C)C[C@H](O)[C@H]2C(=O)O [AMPHOTERICIN B]								1.56 (≈ 1.44 µg/mL)					
